# Laboratory results published in ChEMBL document CHEMBL1240344, “Phage-encoded combinatorial chemical libraries based on bicyclic peptides” (Nat Chem Biol, 2009).
# Activity calls are given as the source filed them. The rule behind the calls is not given here. Starred links: 1 amine or outer side, 2 acyl side, 3 side chain; linkers in the order of their positions; H or OH if unused. Positions of bridges follow the written chain, without caps; N, C: chain ends. Residues, ends and D or L forms follow the SMILES beside them. TBMB = c1c(C[*:1])cc(C[*:3])cc1C[*:2]
# Experiments:
# [1] = biological target: Urokinase-type plasminogen activator (Homo sapiens, UniProt P00749); assay: Binding affinity to urokinase-type plasminogen activator
# [2] = biological target: Angiotensin-converting enzyme 2 (Homo sapiens, UniProt Q9BYF1); assay: Binding affinity to angiotensin converting enzyme 2
# [3] = biological target: T1, Plasma kallikrein (Homo sapiens, UniProt P03952); assay: Inhibition of kallikrein-mediated intrinsic coagulation pathway in human plasma assessed as reduction in factor 12a generation at 160 nM by colorimetric assay; type: cell-free
# Method in brief: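 Human plasma was triggered with kaolin to start the intrinsic pathway. Factor XIIa activity was then read with a colorimetric substrate.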
# [4] = Chemical stability of compound assessed as drug cleavage in presence of plasma kallikrein after 24 hrs at 37 degC by mass spectrometric analysis; type: physicochemical; conditions: read-out: Activity
# Method in brief: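 The peptide was incubated with human plasma kallikrein. Cleavage was detected by mass spectrometry as an 18 Da mass gain, and the cleaved fraction was estimated.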
# [5] = Chemical stability assessed as compound cleavage in presence of Aeromonas proteolytica by mass spectrometric analysis; type: physicochemical
# Method in brief: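 The kallikrein-cleaved peptide was incubated with leucyl aminopeptidase from Aeromonas proteolytica. The products were analysed by mass spectrometry to locate the cleavage site.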
# [6] = biological target: Prothrombin (Homo sapiens) (UniProt P00734); assay: Inhibition of human thrombin at 10 uM using Boc-Phe-Ser-Arg-AMC substrate after 30 mins by spectrophotometric assay
# [7] = biological target: T1, Plasma kallikrein; assay: Inhibition of human plasma kallikrein using Z-Phe-Arg-AMC substrate after 30 mins by spectrophotometric assay
# [8] = biological target: Coagulation factor XI (Homo sapiens) (UniProt P03951); assay: Inhibition of human factor 11a at 10 uM using Z-Phe-Arg-AMC substrate after 30 mins by spectrophotometric assay
# [9] = biological target: Plasma kallikrein (Mus musculus) (UniProt P26262); assay: Inhibition of mouse plasma kallikrein at 10 uM using Z-Phe-Arg-AMC substrate after 30 mins by spectrophotometric assay; type: cell-free
# [10] = Binding affinity to chymotrypsin
# [11] = biological target: T2, Deoxyribonuclease-2-alpha (Homo sapiens, UniProt O00115); assay: Binding affinity to Dnase 2
# T2 sequence (O00115 whole entry): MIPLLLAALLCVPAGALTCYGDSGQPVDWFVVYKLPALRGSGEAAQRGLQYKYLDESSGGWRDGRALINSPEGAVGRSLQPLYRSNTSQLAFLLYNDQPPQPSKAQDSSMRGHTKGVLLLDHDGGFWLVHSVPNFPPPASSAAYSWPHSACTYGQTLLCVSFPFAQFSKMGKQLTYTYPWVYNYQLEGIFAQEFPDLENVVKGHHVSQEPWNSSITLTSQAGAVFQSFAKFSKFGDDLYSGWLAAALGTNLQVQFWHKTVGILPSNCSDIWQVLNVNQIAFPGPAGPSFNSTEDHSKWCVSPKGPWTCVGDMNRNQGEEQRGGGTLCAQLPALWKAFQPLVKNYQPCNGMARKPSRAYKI
# [12] = biological target: T3, Prostate-specific antigen (Homo sapiens, UniProt P07288); assay: Binding affinity to prostate specific antigen
# T3 sequence (P07288 whole entry): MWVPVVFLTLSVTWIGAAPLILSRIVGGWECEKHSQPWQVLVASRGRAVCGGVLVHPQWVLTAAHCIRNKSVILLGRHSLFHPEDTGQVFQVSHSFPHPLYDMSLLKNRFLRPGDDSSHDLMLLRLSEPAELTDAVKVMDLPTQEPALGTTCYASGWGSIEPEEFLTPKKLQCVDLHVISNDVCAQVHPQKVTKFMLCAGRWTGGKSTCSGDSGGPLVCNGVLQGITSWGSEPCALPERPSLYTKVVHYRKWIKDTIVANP
# [13] = Binding affinity to beta-lactamase
# [14] = biological target: Coagulation factor VII/tissue factor (Homo sapiens, UniProt P08709); assay: Binding affinity to tissue factor/factor 7a; type: protein-complex assay
# [15] = biological target: Receptor tyrosine-protein kinase erbB-2 (Homo sapiens, UniProt P04626); assay: Binding affinity to ErbB-2
# [16] = biological target: T4, Kallikrein-2 (Homo sapiens, UniProt P20151); assay: Binding affinity to human kallikrein 2
# T4 sequence (P20151 whole entry): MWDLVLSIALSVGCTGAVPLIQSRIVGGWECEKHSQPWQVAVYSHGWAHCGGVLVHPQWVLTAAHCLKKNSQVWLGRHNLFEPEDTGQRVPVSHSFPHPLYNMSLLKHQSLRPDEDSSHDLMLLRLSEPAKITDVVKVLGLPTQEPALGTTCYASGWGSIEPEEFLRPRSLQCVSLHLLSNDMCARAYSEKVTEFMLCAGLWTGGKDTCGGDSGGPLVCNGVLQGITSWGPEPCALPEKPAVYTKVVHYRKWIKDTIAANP
# [17] = Binding affinity to urease
# T1 sequence (P03952 20-390 limits assumed): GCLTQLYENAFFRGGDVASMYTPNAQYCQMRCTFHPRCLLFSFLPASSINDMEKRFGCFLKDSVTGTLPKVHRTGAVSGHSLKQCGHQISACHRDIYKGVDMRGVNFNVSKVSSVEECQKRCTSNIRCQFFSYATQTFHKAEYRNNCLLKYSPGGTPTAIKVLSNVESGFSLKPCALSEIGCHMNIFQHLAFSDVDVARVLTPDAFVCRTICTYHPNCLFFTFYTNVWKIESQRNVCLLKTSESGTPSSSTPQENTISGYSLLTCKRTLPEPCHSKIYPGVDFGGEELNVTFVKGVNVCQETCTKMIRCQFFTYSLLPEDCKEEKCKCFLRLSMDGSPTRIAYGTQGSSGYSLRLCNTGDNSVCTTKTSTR
# T1 sequence (P03952 391-638 limits assumed): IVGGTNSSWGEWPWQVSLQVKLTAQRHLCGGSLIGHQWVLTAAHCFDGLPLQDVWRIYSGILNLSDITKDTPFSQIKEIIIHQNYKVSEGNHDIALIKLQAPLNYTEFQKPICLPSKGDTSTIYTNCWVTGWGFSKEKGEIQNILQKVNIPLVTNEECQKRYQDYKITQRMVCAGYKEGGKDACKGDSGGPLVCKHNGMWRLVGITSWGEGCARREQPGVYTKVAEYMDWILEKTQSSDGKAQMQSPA
# Angiotensin-converting enzyme 2, sequence (Q9BYF1 whole entry): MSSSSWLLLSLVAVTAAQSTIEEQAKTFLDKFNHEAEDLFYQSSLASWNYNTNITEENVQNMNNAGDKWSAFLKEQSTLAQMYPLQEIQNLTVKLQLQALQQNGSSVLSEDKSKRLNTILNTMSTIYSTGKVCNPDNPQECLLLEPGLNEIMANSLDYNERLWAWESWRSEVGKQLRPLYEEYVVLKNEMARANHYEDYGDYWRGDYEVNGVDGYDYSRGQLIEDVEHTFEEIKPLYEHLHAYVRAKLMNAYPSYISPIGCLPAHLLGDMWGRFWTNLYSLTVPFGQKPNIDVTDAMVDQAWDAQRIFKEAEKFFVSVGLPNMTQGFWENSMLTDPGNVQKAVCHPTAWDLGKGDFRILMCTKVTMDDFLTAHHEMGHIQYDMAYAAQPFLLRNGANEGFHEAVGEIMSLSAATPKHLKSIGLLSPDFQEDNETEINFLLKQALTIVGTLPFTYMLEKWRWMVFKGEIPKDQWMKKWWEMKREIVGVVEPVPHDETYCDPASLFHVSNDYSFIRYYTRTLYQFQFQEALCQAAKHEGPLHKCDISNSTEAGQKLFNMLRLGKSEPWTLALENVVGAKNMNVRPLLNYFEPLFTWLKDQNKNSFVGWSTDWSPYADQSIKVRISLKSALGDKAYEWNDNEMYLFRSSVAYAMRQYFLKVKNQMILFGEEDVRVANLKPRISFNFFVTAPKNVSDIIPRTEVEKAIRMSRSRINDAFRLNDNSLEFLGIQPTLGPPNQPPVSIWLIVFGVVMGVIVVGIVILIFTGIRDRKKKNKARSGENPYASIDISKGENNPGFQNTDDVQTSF
# Coagulation factor VII/tissue factor, sequence (P08709 61-212 limits assumed): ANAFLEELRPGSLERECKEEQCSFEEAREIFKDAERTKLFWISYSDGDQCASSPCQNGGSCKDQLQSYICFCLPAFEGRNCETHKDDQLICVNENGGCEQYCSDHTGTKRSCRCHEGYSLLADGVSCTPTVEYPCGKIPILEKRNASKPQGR
# Coagulation factor VII/tissue factor, sequence (P08709 213-466 limits assumed): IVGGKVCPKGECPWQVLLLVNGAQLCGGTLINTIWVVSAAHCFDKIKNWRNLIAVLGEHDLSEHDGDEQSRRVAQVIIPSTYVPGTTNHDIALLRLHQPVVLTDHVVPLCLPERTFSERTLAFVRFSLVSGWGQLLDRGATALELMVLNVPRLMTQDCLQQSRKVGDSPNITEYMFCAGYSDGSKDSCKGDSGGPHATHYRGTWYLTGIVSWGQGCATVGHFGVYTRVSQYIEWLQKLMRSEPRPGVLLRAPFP
# Coagulation factor VII/tissue factor, sequence (P13726 33-295 partner limits assumed): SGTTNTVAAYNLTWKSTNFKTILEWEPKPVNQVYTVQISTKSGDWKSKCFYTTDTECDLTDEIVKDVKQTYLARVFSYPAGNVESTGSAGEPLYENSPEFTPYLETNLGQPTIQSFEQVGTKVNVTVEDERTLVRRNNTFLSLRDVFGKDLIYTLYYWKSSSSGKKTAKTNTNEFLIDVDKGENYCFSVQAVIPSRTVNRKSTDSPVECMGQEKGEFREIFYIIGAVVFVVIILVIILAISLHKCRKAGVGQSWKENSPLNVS
# Plasma kallikrein (Mus musculus), sequence (P26262 20-390 limits assumed): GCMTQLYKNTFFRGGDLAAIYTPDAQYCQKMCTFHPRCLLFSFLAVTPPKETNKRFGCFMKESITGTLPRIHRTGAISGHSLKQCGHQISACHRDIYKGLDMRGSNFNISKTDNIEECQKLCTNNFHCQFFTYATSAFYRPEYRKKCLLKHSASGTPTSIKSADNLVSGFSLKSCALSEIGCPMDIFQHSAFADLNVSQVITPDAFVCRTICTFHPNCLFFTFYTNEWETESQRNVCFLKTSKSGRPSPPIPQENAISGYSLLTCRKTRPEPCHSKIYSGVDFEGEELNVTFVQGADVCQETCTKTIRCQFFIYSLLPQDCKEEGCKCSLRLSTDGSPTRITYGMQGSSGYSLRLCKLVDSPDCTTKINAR
# Plasma kallikrein (Mus musculus), sequence (P26262 391-638 limits assumed): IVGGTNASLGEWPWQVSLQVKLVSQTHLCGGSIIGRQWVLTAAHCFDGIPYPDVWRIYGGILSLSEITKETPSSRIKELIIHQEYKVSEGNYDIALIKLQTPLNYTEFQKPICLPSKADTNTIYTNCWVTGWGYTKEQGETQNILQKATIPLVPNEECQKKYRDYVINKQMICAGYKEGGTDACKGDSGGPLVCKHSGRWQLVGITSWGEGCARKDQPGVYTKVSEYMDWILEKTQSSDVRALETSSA
# Receptor tyrosine-protein kinase erbB-2, sequence (P04626 whole entry): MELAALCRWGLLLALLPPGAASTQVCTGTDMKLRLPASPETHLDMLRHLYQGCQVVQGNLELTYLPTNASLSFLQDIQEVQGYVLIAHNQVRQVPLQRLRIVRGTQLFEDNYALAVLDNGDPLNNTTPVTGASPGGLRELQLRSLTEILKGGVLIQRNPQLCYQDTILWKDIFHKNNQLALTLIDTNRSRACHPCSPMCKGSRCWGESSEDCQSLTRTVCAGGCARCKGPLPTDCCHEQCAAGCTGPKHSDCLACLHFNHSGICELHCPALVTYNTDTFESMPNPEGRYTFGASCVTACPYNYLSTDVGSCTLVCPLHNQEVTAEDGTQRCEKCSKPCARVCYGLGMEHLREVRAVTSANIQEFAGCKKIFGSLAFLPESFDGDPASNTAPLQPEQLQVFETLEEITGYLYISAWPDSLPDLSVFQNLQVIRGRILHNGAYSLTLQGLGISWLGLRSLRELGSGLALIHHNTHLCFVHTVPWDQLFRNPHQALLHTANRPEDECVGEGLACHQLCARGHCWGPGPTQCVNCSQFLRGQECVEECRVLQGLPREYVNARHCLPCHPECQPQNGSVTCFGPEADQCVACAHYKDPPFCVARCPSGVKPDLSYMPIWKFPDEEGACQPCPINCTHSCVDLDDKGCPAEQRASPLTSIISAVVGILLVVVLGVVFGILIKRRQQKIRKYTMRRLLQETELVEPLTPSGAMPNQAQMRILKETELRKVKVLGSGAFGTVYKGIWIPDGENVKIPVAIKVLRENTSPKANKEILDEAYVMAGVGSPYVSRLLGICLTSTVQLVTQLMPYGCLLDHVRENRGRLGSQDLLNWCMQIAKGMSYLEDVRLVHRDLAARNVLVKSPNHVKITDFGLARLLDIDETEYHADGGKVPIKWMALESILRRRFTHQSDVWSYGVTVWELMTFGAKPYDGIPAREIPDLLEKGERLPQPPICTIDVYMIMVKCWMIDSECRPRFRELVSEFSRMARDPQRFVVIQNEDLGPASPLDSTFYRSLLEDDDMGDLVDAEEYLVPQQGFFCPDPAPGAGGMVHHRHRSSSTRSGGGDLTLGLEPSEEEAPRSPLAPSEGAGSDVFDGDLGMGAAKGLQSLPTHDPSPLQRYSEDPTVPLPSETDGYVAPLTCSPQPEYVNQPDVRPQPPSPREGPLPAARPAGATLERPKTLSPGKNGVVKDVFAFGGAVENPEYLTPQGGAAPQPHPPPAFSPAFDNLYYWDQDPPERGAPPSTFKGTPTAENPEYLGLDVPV
# Coagulation factor XI (Homo sapiens), sequence (P03951 19-387 limits assumed): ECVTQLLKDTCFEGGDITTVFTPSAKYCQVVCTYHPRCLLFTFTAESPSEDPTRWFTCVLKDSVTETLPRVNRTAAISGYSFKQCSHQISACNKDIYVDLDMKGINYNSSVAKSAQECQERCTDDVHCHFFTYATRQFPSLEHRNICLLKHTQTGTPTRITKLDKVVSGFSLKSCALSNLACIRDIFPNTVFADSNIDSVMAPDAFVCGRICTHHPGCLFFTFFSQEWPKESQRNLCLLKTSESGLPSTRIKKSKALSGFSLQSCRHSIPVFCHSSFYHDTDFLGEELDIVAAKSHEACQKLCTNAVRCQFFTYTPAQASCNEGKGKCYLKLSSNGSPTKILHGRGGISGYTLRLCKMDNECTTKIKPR
# Coagulation factor XI (Homo sapiens), sequence (P03951 388-625 limits assumed): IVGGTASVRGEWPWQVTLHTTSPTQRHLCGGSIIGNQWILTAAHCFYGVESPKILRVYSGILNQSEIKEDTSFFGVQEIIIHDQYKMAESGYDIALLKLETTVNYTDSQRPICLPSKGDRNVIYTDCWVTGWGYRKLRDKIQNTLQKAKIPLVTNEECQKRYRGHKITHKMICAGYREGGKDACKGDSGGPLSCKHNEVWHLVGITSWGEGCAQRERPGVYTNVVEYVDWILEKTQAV
compound,measurement,setting,value
CSCC[C@H](NC(=O)[C@H](CCCNC(=N)N)NC(=O)[C@H](Cc1cnc[nH]1)NC(=O)[C@H](CC(N)=O)NC(=O)[C@H](CCC(=O)O)NC(=O)[C@H](CC(C)C)NC(=O)CNC(=O)[C@H](CCCNC(=N)N)NC(=O)[C@H](Cc1c[nH]c2ccccc12)NC(=O)[C@H](CO)NC(=O)[C@@H](N)CS)C(=O)N[C@@H](CS)C(=O)O,Ki,[1],6.7 µM
CC(C)C[C@H](NC(=O)[C@H](Cc1ccc(O)cc1)NC(=O)[C@H](CCCNC(=N)N)NC(=O)[C@H](CO)NC(=O)[C@H](Cc1ccc(O)cc1)NC(=O)[C@H](C)NC(=O)[C@@H]1CCCN1C(=O)[C@@H](N)CS)C(=O)N[C@@H](CC(=O)O)C(=O)N[C@@H](CS)C(=O)O,Ki,[1],0.4 µM
CC(C)C[C@H](NC(=O)[C@@H]1CCCN1C(=O)[C@H](CO)NC(=O)[C@H](CS)NC(=O)[C@H](Cc1cnc[nH]1)NC(=O)[C@H](CO)NC(=O)[C@H](Cc1ccc(O)cc1)NC(=O)[C@@H](CC(=O)O)NC(=O)CN)C(=O)N[C@@H](CCCNC(=N)N)C(=O)N[C@@H](Cc1ccc(O)cc1)C(=O)N[C@@H](Cc1ccc(O)cc1)C(=O)N1CCC[C@H]1C(=O)N[C@@H](Cc1c[nH]c2ccccc12)C(=O)N[C@@H](Cc1c[nH]c2ccccc12)C(=O)N[C@@H](CCCCN)C(=O)N[C@@H](CS)C(=O)N[C@H](C(=O)N[C@@H](Cc1ccc(O)cc1)C(=O)N1CCC[C@H]1C(=O)N[C@@H](CC(=O)O)C(=O)N1CCC[C@H]1C(=O)O)[C@@H](C)O,Ki,[2],0.0028 µM
CC(C)C[C@@H]1NC(=O)[C@H](C)NC(=O)[C@H](CCC(=O)O)NC(=O)[C@H](CC(=O)O)NC(=O)[C@H](C)NC(=O)[C@@H]2CCCN2C(=O)[C@@H]2CSCc3cc(cc(c3)CSC[C@@H](C(=O)NCC(N)=O)NC1=O)CSC[C@H](NC(=O)[C@H](C)N)C(=O)N[C@@H](CO)C(=O)N[C@@H](CC(=O)O)C(=O)N[C@@H](CCCNC(=N)N)C(=O)N[C@@H](Cc1ccccc1)C(=O)N[C@@H](CCCNC(=N)N)C(=O)N[C@@H](CC(N)=O)C(=O)N2 (H-ACSDRFRNCPADEALCG-NH2; linker 2-9-16 via TBMB),inhibition,[3],Active
same,metabolised at 24 h,[4],90%
same,Stability,[5],Unstable
CC[C@H](C)[C@H](NC(=O)[C@H](CCC(=O)O)NC(=O)[C@@H](NC(=O)[C@@H]1CCCN1C(=O)[C@H](CS)NC(=O)[C@H](Cc1ccc(O)cc1)NC(=O)[C@H](CCCNC(=N)N)NC(=O)[C@H](CCCNC(=N)N)NC(=O)[C@H](CCC(=O)O)NC(=O)[C@@H](NC(=O)[C@H](CO)NC(=O)[C@H](CS)NC(=O)[C@H](C)N)[C@@H](C)O)[C@@H](C)CC)C(=O)N[C@@H](Cc1ccccc1)C(=O)N1CCC[C@H]1C(=O)N[C@@H](CS)C(=O)NCC(N)=O (H-ACSTERRYCPIEIFPCG-NH2),inhibition,[6],inactive
same,IC50,[7],7.18 µM
same,inhibition,[8],inactive
same,inhibition,[9],inactive
N=C(N)NCCC[C@H](NC(=O)[C@H](CS)NC(=O)[C@H](CCCNC(=N)N)NC(=O)[C@H](Cc1c[nH]c2ccccc12)NC(=O)[C@H](CO)NC(=O)[C@H](Cc1ccccc1)NC(=O)[C@H](CS)NC(=O)[C@@H](N)CS)C(=O)N[C@@H](CS)C(=O)O (H-CCFSWRCRC-OH),Ki,[10],1 µM
CC(C)C[C@H](NC(=O)[C@H](Cc1ccccc1)NC(=O)[C@H](Cc1c[nH]c2ccccc12)NC(=O)[C@H](CCC(N)=O)NC(=O)[C@H](CC(C)C)NC(=O)[C@H](CC(C)C)NC(=O)[C@H](CCCN=C(N)N)NC(=O)[C@H](CC(C)C)NC(=O)[C@@H](N)CS)C(=O)N[C@@H](Cc1c[nH]c2ccccc12)C(=O)N[C@@H](C)C(=O)N[C@@H](CS)C(=O)O (H-CLRLLQWFLWAC-OH),Ki,[11],0.2 µM
CC[C@H](C)[C@H](NC(=O)[C@H](CS)NC(=O)[C@H](Cc1ccc(O)cc1)NC(=O)[C@H](C)NC(=O)[C@@H](NC(=O)[C@@H](N)CS)C(C)C)C(=O)N[C@@H](CCC(=O)O)C(=O)N[C@@H](Cc1cnc[nH]1)C(=O)N[C@@H](Cc1cnc[nH]1)C(=O)N[C@@H](CS)C(=O)N[C@@H](Cc1c[nH]c2ccccc12)C(=O)N[C@H](C(=O)N[C@@H](CS)C(=O)O)[C@@H](C)O (H-CVAYCIEHHCWTC-OH),Kd,[12],2.9 µM
CC(C)[C@H](NC(=O)[C@@H](N)CS)C(=O)N[C@@H](Cc1cnc[nH]1)C(=O)N[C@@H](CO)C(=O)N1CCC[C@H]1C(=O)N[C@@H](CC(N)=O)C(=O)N[C@@H](CCCNC(=N)N)C(=O)N[C@@H](CCC(=O)O)C(=O)N[C@@H](CS)C(=O)O (H-CVHSPNREC-OH),IC50,[13],9 µM
CC(C)C[C@H](NC(=O)[C@@H](NC(=O)[C@H](CCC(=O)O)NC(=O)[C@H](Cc1c[nH]c2ccccc12)NC(=O)[C@H](CCC(=O)O)NC(=O)[C@@H](N)CCC(=O)O)C(C)C)C(=O)N[C@@H](CS)C(=O)N[C@@H](Cc1c[nH]c2ccccc12)C(=O)N[C@H](C(=O)N[C@@H](Cc1c[nH]c2ccccc12)C(=O)N[C@@H](CCC(=O)O)C(=O)N[C@H](C(=O)N[C@@H](CS)C(=O)N[C@@H](CCC(=O)O)C(=O)N[C@@H](CCCN=C(N)N)C(=O)O)[C@@H](C)O)[C@@H](C)O (H-EEWEVLCWTWETCER-OH),IC50,[14],0.0015 µM
CC(C)C[C@H](NC(=O)[C@H](CO)NC(=O)[C@H](Cc1ccc(O)cc1)NC(=O)[C@H](CS)NC(=O)[C@H](CS)NC(=O)[C@@H](N)CCCCN)C(=O)O (H-KCCYSL-OH),Ki,[15],30 µM
H-SRFKVWWAAF-OH,IC50,[16],3.4 µM
H-YDFYWW-OH,IC50,[17],30 µM
